Data: ChEMBL document CHEMBL2176904, “Nonpeptidic lysosomal modulators derived from z-phe-ala-diazomethylketone for treating protein accumulation diseases” (ACS Med Chem Lett, 2012)
Activity calls are given as the source filed them. No cut-off for these calls is given here.

How the values were obtained:
[1] = test system: Hippocampus; experiment: Up-regulation of cathepsin-D level in lysosome of rat hippocampal slice cultures at 3 to 10 uM after 4 days by immunoblot analysis; assay type: functional, tissue-based
Outline: (§1)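 Organotypic hippocampal slice cultures from rat were treated daily with compound or vehicle. Cathepsin immunoreactivity was measured by immunoblot image analysis and reported as mean IOD ± SEM. Where stated, brefeldin A was co-present.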

[2] = test system: Hippocampus; experiment: Up-regulation of cathepsin-D level in lysosome of rat hippocampal slice cultures at 3 to 10 uM after 4 days by immunoblot analysis in presence of brefeldin-A; assay type: functional, tissue-based; outline: as §1
[3] = molecular target: T1, Cathepsin B (Homo sapiens, UniProt P07858); experiment: Inhibition of cathepsin-B using Z-Arg-Arg AMC as substrate by fluorescence assay relative to control; settings: concentration not given here
Outline: (§2)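 Z-Arg-Arg AMC as fluorogenic substrate, compounds titrated. Mean fluorescence units ± SEM were normalized to percent of control. Percent inhibition and IC50 range were fitted by nonlinear regression with one-site competition equations. Untreated control activity was compared with the highest compound concentration by unpaired t test.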

[4] = molecular target: T1, Cathepsin B; experiment: Inhibition of cathepsin-B using Z-Arg-Arg AMC as substrate by fluorescence assay; outline: as §2
[5] = test system: Hippocampus; experiment: Up-regulation of cathepsin-B level in lysosome of rat hippocampal slice cultures at 3 to 10 uM after 4 days by immunoblot analysis in presence of brefeldin-A; assay type: functional, tissue-based; outline: as §1
[6] = test system: Hippocampus; experiment: Up-regulation of cathepsin-B level in lysosome of rat hippocampal slice cultures at 3 to 10 uM after 4 days by immunoblot analysis; assay type: functional, tissue-based; outline: as §1
[7] = test system: Hippocampus; experiment: Up-regulation of cathepsin-D level in lysosome of rat hippocampal slice cultures at 0.3 to 1 uM after 4 days by immunoblot analysis; assay type: functional, tissue-based; outline: as §1
[8] = test system: Hippocampus; experiment: Up-regulation of cathepsin-B level in lysosome of rat hippocampal slice cultures at 0.3 to 1 uM after 4 days by immunoblot analysis; assay type: functional, tissue-based; outline: as §1
[9] = test system: Hippocampus; experiment: Up-regulation of cathepsin-D level in lysosome of rat hippocampal slice cultures at 10 uM after 4 days by immunoblot analysis relative to PADK
[10] = test system: Hippocampus; experiment: Up-regulation of cathepsin-B level in lysosome of rat hippocampal slice cultures at 20 uM after 4 days by immunoblot analysis; assay type: functional, tissue-based; settings: 10 uM, in the assay text read “10 uM” for “20 uM”
[11] = test system: Hippocampus; experiment: Up-regulation of cathepsin-B level in lysosome of rat hippocampal slice cultures at 10 uM after 4 days by immunoblot analysis relative to PADK
[12] = test system: Mus musculus; experiment: Inhibition of postsynaptic loss of GluR1 protein level in APPSwInd transgenic mouse 20Lms/2J hippocampal homogenates at 25 mg/kg, ip qd for 9 days relative to wild type mouse; assay type: functional, organism-based; parameters: dose 25 mg/kg; settings: Hippocampus
[13] = test system: Mus musculus; experiment: Reduction of 8 to 10-kDa oligomeric amyloid beta species in APPSwInd transgenic mouse 20Lms/2J hippocampal homogenates at 25 mg/kg, ip qd for 9 days relative to wild type mouse; assay type: functional, organism-based; parameters: dose 25 mg/kg; settings: Hippocampus
[14] = test system: Mus musculus; experiment: Inhibition of presynaptic loss of amphiphysin-I protein level in APPSwInd transgenic mouse 20Lms/2J hippocampal homogenates at 25 mg/kg, ip qd for 9 days relative to wild type mouse; settings: Hippocampus
[15] = test system: Mus musculus; experiment: Increase of active form of cathepsin-B level in APPSwInd transgenic mouse 20Lms/2J hippocampal homogenates at 25 mg/kg, ip qd for 9 days relative to wild type mouse; assay type: functional, organism-based; parameters: dose 25 mg/kg; settings: Hippocampus

C[C@H](NC(=O)[C@H](Cc1ccccc1)NC(=O)OCc1ccccc1)C(=O)C=[N+]=[N-]
Activity [1]: Active | Activity [2]: inactive | inhibition [3]: 100% | IC50 [4]: 9400 nM | Activity [5]: inactive | Activity [6]: Active

N#[N+][CH-]C(=O)N(Cc1ccccc1)C[C@@H](O)[C@H](Cc1ccccc1)NC(=O)OCc1ccccc1
IC50 [4]: 2000 nM

CCCNC(=O)[C@H]1O[C@@H]1C(=O)N[C@H](C(=O)N1CCC[C@H]1C(=O)OC)[C@@H](C)CC
inhibition [3]: 100% | Activity [7]: inactive | IC50 [4]: 80 nM | Activity [8]: inactive

[N-]=[N+]=CC(=O)N(Cc1ccccc1)C[C@@H](O)[C@H](Cc1ccccc1)NC(=O)OCc1ccccc1
fold change (FC) [9]: 2 | inhibition [3]: 13% | Activity [10]: Active | fold change (FC) [11]: 2

CC(=O)N(Cc1ccccc1)C[C@@H](O)[C@H](Cc1ccccc1)NC(=O)OCc1ccccc1
inhibition [12]: Active | Activity [13]: Active | inhibition [3]: 8% | inhibition [14]: Active | IC50 [4]: > 100000 nM | Activity [10]: Active | Activity [15]: Active
